Source: ChEMBL document CHEMBL3862017, “Synthesis and evaluation of the structural elements in alkylated tetrahydroisoquinolines for binding to CNS receptors” (Bioorg Med Chem, 2016)

Legend:
[1] = biological target: T1, 5-hydroxytryptamine receptor 2C (Homo sapiens, UniProt P28335); assay: Displacement of [3H]-mesulergine from human 5-HT2C receptor by liquid scintillation counting method; conditions: for inhibition (INH): human
T1 sequence (P28335 whole entry): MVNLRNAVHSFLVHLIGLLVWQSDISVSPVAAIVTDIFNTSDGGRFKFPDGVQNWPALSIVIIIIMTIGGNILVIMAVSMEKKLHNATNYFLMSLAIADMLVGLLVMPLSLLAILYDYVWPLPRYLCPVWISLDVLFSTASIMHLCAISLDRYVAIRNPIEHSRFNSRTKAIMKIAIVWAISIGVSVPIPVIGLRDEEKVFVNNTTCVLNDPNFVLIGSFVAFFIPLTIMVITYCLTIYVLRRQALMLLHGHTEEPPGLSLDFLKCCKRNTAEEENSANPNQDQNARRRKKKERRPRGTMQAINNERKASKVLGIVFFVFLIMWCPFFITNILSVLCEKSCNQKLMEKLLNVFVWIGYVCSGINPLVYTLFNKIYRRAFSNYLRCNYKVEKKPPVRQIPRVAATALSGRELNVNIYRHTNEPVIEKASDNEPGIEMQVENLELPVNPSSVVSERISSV
Outline: (§1)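 Binding assays run by the NIMH Psychoactive Drug Screening Program (PDSP) using its previously reported methods and radioligands. Affinity is given as Ki.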

[2] = biological target: T2, D(4) dopamine receptor (Rattus norvegicus, UniProt P30729)
T2 sequence (P30729 whole entry): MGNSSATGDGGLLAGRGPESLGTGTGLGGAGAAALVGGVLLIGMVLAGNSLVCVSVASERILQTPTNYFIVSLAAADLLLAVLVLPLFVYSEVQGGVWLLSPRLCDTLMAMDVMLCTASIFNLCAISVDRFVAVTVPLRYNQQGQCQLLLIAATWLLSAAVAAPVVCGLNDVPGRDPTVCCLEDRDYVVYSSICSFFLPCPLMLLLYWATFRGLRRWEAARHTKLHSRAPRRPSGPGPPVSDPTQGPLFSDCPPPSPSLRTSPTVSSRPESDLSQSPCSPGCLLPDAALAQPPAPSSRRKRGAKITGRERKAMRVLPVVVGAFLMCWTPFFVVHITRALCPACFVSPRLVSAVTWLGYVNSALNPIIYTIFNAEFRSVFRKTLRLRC

[3] = biological target: 5-hydroxytryptamine receptor 2B (Homo sapiens, UniProt P41595); assay: Displacement of [3H]-LSD from human 5-HT2B receptor by liquid scintillation counting method; outline: as §1
Sequence of 5-hydroxytryptamine receptor 2B (P41595 whole entry): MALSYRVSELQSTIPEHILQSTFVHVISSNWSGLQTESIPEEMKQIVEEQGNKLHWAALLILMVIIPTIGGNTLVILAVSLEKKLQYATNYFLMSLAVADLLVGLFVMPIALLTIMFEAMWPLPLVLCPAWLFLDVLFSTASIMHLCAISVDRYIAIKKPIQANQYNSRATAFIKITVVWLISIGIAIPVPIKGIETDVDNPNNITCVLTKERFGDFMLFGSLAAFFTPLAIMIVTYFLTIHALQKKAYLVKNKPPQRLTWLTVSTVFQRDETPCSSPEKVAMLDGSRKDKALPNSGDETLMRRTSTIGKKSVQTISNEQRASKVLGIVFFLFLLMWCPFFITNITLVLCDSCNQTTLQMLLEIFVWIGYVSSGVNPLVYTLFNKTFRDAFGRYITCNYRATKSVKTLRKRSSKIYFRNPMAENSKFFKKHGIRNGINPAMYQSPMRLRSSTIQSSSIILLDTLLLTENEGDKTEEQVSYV

[4] = biological target: 5-hydroxytryptamine receptor 2A (Homo sapiens, UniProt P28223); assay: Displacement of [3H]-ketanserin from human 5-HT2A receptor by liquid scintillation counting method; conditions: for inhibition: concentration not given here; outline: as §1
Sequence of 5-hydroxytryptamine receptor 2A (P28223 whole entry): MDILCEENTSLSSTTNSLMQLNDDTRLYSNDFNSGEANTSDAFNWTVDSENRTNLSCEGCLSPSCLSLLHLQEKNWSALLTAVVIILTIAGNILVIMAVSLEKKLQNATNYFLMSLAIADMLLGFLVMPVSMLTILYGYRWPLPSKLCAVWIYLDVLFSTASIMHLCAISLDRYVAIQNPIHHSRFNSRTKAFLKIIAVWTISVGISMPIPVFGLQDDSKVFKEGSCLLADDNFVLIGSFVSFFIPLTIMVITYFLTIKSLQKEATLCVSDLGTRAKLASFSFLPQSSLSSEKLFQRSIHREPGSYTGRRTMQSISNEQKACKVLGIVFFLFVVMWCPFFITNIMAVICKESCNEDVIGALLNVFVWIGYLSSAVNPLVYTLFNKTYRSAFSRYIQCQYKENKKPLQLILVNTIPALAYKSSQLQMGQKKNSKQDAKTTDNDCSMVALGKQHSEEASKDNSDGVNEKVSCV

[5] = biological target: D(2) dopamine receptor (Homo sapiens) (UniProt P14416); assay: Displacement of [3H]-N-methylspiperone from human dopamine D2 receptor by liquid scintillation counting method; design: concentration or dose not given beside the values; conditions: concentration not given here; outline: as §1
Sequence of D(2) dopamine receptor (Homo sapiens) (P14416 whole entry): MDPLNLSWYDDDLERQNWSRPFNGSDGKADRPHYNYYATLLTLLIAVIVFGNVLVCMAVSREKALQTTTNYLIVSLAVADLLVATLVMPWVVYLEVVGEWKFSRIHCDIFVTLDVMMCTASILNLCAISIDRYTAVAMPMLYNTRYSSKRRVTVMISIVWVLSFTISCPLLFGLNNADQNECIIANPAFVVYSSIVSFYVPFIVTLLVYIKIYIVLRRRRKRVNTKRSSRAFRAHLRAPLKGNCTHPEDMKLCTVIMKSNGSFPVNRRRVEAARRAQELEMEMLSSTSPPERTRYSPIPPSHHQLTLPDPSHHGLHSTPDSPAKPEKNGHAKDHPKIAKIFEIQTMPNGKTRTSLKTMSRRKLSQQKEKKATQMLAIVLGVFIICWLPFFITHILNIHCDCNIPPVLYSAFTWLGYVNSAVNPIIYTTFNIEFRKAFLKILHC

[6] = biological target: Histamine H1 receptor (Homo sapiens, UniProt P35367); assay: Displacement of [3H]-pyrilamine from human histamine H1 receptor by liquid scintillation counting method; outline: as §1
Sequence of Histamine H1 receptor (P35367 whole entry): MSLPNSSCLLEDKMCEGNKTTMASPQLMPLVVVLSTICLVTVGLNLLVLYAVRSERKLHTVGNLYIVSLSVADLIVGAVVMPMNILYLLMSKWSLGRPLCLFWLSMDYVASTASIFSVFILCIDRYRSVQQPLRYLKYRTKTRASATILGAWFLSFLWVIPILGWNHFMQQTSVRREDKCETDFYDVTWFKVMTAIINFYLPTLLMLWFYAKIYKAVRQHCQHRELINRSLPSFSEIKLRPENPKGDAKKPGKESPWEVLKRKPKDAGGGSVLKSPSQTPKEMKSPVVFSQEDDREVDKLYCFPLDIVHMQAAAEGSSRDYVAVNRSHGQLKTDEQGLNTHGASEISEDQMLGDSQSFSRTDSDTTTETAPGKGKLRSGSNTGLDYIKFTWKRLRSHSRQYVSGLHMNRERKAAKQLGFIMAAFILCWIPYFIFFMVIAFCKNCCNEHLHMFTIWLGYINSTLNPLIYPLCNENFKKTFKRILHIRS

[7] = biological target: 5-hydroxytryptamine receptor 7 (Homo sapiens) (UniProt P34969); assay: Displacement of [3H]-LSD from human 5-HT7 receptor by liquid scintillation counting method; conditions: concentration not given here; outline: as §1
Sequence of 5-hydroxytryptamine receptor 7 (Homo sapiens) (P34969 whole entry): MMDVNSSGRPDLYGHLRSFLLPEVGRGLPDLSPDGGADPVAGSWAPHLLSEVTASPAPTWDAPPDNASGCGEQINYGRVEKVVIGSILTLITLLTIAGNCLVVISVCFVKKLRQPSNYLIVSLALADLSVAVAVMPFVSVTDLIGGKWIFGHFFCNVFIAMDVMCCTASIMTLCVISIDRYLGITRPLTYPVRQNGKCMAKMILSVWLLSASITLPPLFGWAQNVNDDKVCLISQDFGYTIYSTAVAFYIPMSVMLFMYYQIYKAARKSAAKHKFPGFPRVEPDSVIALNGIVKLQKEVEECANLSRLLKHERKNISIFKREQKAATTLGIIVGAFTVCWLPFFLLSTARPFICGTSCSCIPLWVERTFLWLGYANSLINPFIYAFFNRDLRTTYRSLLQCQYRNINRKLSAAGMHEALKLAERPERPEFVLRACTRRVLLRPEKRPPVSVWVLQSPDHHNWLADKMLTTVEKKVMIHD

[8] = biological target: D(3) dopamine receptor (Homo sapiens) (UniProt P35462); assay: Displacement of [3H]-N-methylspiperone from human dopamine D3 receptor by liquid scintillation counting method; conditions: concentration not given here; outline: as §1
Sequence of D(3) dopamine receptor (Homo sapiens) (P35462 whole entry): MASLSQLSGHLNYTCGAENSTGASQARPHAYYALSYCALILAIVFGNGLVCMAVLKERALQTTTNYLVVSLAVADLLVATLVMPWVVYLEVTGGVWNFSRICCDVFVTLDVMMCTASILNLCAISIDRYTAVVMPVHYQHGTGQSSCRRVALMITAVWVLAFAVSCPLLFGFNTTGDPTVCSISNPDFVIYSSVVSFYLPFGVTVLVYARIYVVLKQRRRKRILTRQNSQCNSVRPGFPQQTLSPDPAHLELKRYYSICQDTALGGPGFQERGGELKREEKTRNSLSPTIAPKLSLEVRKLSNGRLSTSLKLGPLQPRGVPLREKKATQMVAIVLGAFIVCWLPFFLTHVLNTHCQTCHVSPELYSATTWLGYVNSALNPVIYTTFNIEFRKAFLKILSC

[9] = biological target: T3, 5-hydroxytryptamine receptor 1A (Homo sapiens) (UniProt P08908); assay: Displacement of [3H]-8-OH-DPAT from human 5-HT1A receptor by liquid scintillation counting method; conditions: concentration not given here; outline: as §1
T3 sequence (whole entry): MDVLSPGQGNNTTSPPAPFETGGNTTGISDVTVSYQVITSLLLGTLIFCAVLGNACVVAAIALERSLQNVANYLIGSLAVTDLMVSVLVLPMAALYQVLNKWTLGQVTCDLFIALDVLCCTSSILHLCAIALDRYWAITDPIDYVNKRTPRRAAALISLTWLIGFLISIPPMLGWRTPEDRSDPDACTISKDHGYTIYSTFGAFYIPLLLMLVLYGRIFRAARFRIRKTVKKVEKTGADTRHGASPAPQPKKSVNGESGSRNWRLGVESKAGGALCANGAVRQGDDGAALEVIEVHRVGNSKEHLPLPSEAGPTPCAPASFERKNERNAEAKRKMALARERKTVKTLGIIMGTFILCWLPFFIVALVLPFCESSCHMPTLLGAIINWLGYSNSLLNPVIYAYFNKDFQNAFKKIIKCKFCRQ

`Cl.Cl.c1ccc2c(c1)CCN(CCCc1nc3ccccc3[nH]1)C2` was tested, and the Ki [1] was over 10 µM, the Ki [2] was 127 nM and the “inhibition (INH)” value [3] was under 50%. For the same molecule, the Ki [4] was over 10 µM.
`O=C(CCCN1CCCc2ccccc21)c1ccc(Cl)cc1` was tested, and the inhibition [5] was under 50%, the “inhibition (INH)” value [6] was under 50% and the inhibition [7] was under 50%. The inhibition [8] was under 50%, the “inhibition (INH)” value [3] was under 50% and the inhibition [4] was under 50%. The inhibition [9] was under 50%.
For `O=C(CCCN1CCc2ccccc2CC1)c1ccc(Cl)cc1`, the Ki [2] was 82 nM.
With `O=C1c2ccc(F)cc2CC1CCN1CCc2ccccc2C1` (centres undefined) the “inhibition (INH)” value [1] was under 50% and the Ki [2] was 251 nM.
For `COc1cc2c(cc1OC)CN(CCCCc1nc3cc(Cl)ccc3s1)CC2`, the Ki [2] was 272 nM.
In the case of `Cl.O=C(CCCN1CCCCc2ccccc21)c1ccc(Cl)cc1`, the inhibition [5] is reported as under 50%, the “inhibition (INH)” value [6] is reported as under 50% and the “inhibition (INH)” value [1] is reported as under 50%. For the same molecule, the inhibition [7] was under 50%, the inhibition [8] was under 50% and the “inhibition (INH)” value [3] was under 50%. The inhibition [4] was under 50% and the inhibition [9] was under 50%.
With `c1ccc2c(c1)CCN(CCCc1nc3ccccc3s1)C2` the inhibition [5] was under 50% and the Ki [2] was 41 nM.
`O=C1c2ccc(Cl)cc2CC1CCN1CCc2ccccc2C1` (centres undefined) was tested, and the Ki [2] was 50 nM.
`O=C(CCCN1CCCc2ccccc2C1)c1ccc(Cl)cc1` gave a Ki [2] of 442 nM.
`CC1(C)CC(=O)N(CCCCN2Cc3ccccc3C2)C(=O)C1` showed a Ki [2] of over 10000 nM.
`O=C1Cc2cc(C(=O)CCCN3CCc4ccccc4C3)ccc2N1` was tested, and the “inhibition (INH)” value [6] was under 50% and the Ki [2] was 3340 nM.
`Clc1ccc2sc(CCCCN3CCC4CCCCC4C3)nc2c1` (centres undefined) showed a Ki [2] of 37 nM.
Molecule `C1=C(CCN2CCc3ccccc3C2)CCc2ccccc21` has a Ki [2] of 140 nM.
In the case of `Cl.Clc1ccc(C(=CCCN2CCc3ccccc3C2)c2ccc(Cl)cc2)cc1`, the inhibition [5] is reported as under 50%, the “inhibition (INH)” value [3] is reported as under 50% and the inhibition [4] is reported as under 50%. The inhibition [9] was under 50%.
Work on `O=C1c2ccccc2CC1CCN1CCc2ccccc2C1` (centres undefined) yielded a Ki [2] of 1100 nM.
Molecule `Clc1cccc2c1CN(CCCCc1nc3ccccc3s1)CC2` has a Ki [2] of 129 nM.
`C1=C(CCN2CCc3ccccc3C2)Cc2ccccc21` was tested, and the inhibition [5] was under 50%, the “inhibition (INH)” value [6] was under 50% and the “inhibition (INH)” value [1] was under 50%. The Ki [2] was 194 nM.
With `CC1(C)CC(=O)N(CCCCN2CCc3ccccc3C2)C(=O)C1.Cl` the inhibition [5] was under 50%, the “inhibition (INH)” value [6] was under 50% and the “inhibition (INH)” value [1] was under 50%. The inhibition [7] was under 50%, the “inhibition (INH)” value [3] was under 50% and the inhibition [4] was under 50%. For the same molecule, the inhibition [9] was under 50%.
